Screening results (PubChem BioAssay)
hERG rescue: hERG (human) protection from proarrhythmic block; activation (rescue from dofetilide block), less the hit threshold, % at 10 µM; CHO-hERG, FluxOR thallium flux, dofetilide IC70 present; 310,000 tested, 0.51% active; Q12809;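 active = activation above the mean of controls blocked by dofetilide plus 5 SD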;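 also: thallium influx through hERG after potassium depolarization seen as dye fluorescence rise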
Kir21 inh: inhibitors of mouse Kir2.1 inward-rectifier potassium channel | P35561 | HEK293-Kir2.1, FluxOR thallium flux fluorescence; stronger effect = lower value | B-score at 10 µM | 310,000 tested, 0.85% active;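 active = fluorescence ratio B-score at or below minus 3 SD of library scores, with starting-brightness B-score within 2 SD, cut at about -4.2 in these data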;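 also: channel flux triggered by added potassium and thallium sulfate stimulus; B-score of peak minus minimum fluorescence over baseline after thallium stimulus; more negative B-score means stronger Kir2.1 block with less thallium influx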
KCNK3 inh: human KCNK3 channel inhibition, primary screen. O14649. CHO-KCNK3 thallium flux, FluxOR fluorescence; stronger effect = lower value. B-score at 10 µM. 340,000 tested, 0.84% active;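 active = B-score under library mean minus 4 SD, starting fluorescence ratio at most library mean plus 5 SD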;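 also: more negative B-score means stronger inhibition of thallium flux through KCNK3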
KCNQ1 block: inhibitors of human KCNQ1 potassium channel. CHO-K1 KCNQ1, FluxOR thallium flux fluorescence; stronger effect = higher value. B-score at 10 µM. AID 2642. 310,000 tested, 1.3% active. P51787;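 active = compounds whose thallium flux B-score, printed positive for inhibition, exceeds three library SD while starting fluorescence stays within three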;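 also: channel opened by potassium depolarization with thallium stimulus after 20 min compound exposure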
KCNK9 inh: blocks the human KCNK9 two-pore domain potassium channel | Q9NPC2 | B-score at 10 µM | HEK293 KCNK9, FluxOR thallium flux fluorescence; stronger effect = lower value | 310,000 tested, 1.2% active;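 active = ratio B-score over 3 SD below the library mean, with starting fluorescence within 5 SD of its mean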;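 also: negative B-score means less thallium flux so channel inhibition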
Target sequence (Q9NPC2 whole entry, looked up, the tested form may be a part): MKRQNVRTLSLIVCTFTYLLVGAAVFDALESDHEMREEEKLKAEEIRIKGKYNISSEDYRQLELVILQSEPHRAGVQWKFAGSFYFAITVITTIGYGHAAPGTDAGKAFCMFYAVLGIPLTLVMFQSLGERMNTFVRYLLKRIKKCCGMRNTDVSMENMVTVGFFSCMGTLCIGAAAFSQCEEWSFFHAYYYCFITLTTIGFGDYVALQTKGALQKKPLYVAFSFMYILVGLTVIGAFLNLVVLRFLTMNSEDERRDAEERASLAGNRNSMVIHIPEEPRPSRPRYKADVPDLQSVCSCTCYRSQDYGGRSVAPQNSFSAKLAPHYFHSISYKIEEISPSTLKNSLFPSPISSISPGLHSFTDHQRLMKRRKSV
KCNQ1 pot: human KCNQ1 channel potentiation or activation; 310,000 tested, 0.35% active; B-score at 10 µM; AID 2648; P51787; CHO-K1 KCNQ1, thallium flux FluxOR fluorescence; stronger effect = higher value;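 active = fluorescence ratio B-score, a plate-corrected score, at least three library SD, with initial intensity B-score within 5 SD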
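assay system = CHO-K1 cells stably expressing KCNQ1 | medium = assay buffer, equal DMSO in all wells | timing = 37 °C overnight plating, 90-min dark dye load, 20-min compound pretreatment | measured by = kinetic FluxOR thallium fluorescence, 10-s 1-Hz baseline, 110-s post-stimulus read | measure = fluorescence change relative to baseline, converted to B score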
KCNK9 block conf: human KCNK9 inhibitor confirmation; shares compounds with KCNK9 inh; HEK293 KCNK9 cells, FluxOR thallium flux fluorescence; inhibition, % at 10 µM; 4,900 tested, 43% active; AID 492992;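 active = thallium signal inhibited by more than 5 SD of the compound-free buffer control wells, on both duplicate plates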;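 also: 0% = assay buffer control wells without compound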
Kir21 sel: selectivity of KCNK9 modulators against mouse Kir2.1. shares compounds with KCNK9 inh. AID 492993. inhibition, % at 10 µM. Kir2.1 cells, FluxOR thallium flux fluorescence. 4,900 tested, 4% active;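 active = thallium signal drop more than 5 SD beyond the mean of the no-compound control wells, seen in both duplicate plates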;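 also: signal is fluorescence rise after thallium addition divided by baseline fluorescence; plate controls were assay buffer only for no effect and full block by chlorpromazine control for full effect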
HEK293 Tl ctr: non-induced cell nonspecific activity of KCNK9 modulators. shares compounds with KCNK9 inh. non-induced KCNK9-HEK293, FluxOR thallium flux. inhibition, % at 10 µM. 4,900 tested, 40% active;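 active = thallium signal drop beyond 5 SD of the untreated control mean, on both duplicate plates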;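 also: plate controls were buffer only IC0 wells for no effect and SID17386958 at its maximal inhibitory level for full effect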
* hit, by the source's call; i = inactive; nt = no result given. Rows were chosen to be rich in hits. Some 3.7% of all compounds tested hit in one or more screens of this group.

SMILES	hERG rescue	Kir21 inh	KCNK3 inh	KCNQ1 block	KCNK9 inh	KCNQ1 pot	KCNK9 block conf	Kir21 sel	HEK293 Tl ctr
Cc1cc(C)n(CCCNC(=O)C(C)(C)Oc2ccc(Cl)cc2)n1	nt	nt	i	nt	nt	nt	nt	nt	nt
Cc1ccc(S(=O)(=O)c2c(CO)c(-c3ccccc3)nn2C)cc1	-13	-0.34	i	i	i	i	nt	nt	nt
COc1ccc(CCCc2nnc(SCC(=O)Nc3cccc(C)c3)o2)cc1	-4	-0.16	i	i	i	i	i	i	i
CC(C)Cn1c(-c2ccccc2)nc2ccccc2c1=O	-10	-3.5	i	i	i	i	nt	nt	nt
COc1ccc(-c2cc(C)nc3c(-c4ccccc4)cnn23)cc1	-20	-1.1	i	i	-9.5*	i	58%*	i	51%*
CCOC(=O)N1CCc2c(sc3c2c(=O)n(Cc2ccccc2)c(=O)n3Cc2cccc(C)c2)C1	-6	-0.4	i	i	i	i	i	i	i
C/C(=N\Nc1ccccc1C(=O)O)c1ccncc1	-5	0.13	i	i	i	i	nt	nt	nt
COC(=O)c1[nH]c2ccc(C)cc2c1NS(=O)(=O)c1ccc(F)c(C)c1	-18	-0.21	i	i	i	i	nt	nt	nt
COc1cc(C(=O)NNC(=S)NC(=O)c2ccc(F)cc2)cc(OC)c1OC	-10	-0.13	i	i	i	i	nt	nt	nt
COc1cccc(C(=O)Oc2ccc(/C=N/NC(=O)c3ccncc3)cc2OC)c1	-5	0.51	i	i	i	i	nt	nt	nt
COC(=O)c1sccc1NC(=S)N1CCN(c2ccccc2)CC1	-6	0.13	i	i	i	i	nt	nt	nt
Cc1noc(C)c1COC(=O)c1ccccc1NC(=O)Cc1ccccc1	-8	-1.5	i	i	i	i	nt	nt	nt
COc1ccc(CC2(C)OC(c3ccccc3)=NN2C(C)=O)cc1 (centres undefined)	-11	-6.3*	i	i	i	i	i	i	i
COc1ccccc1N1CCN(CCCCOc2cccc3ccccc23)CC1	-31	0.36	i	i	i	i	i	i	i
COc1ccc(S(=O)(=O)NCC(c2cccnc2)N2CCN(C)CC2)cc1OC (centres undefined)	-6	0.05	i	i	i	i	nt	nt	nt
CC1Cc2ccccc2N1C(=S)NC1CCCC1 (centres undefined)	-13	-1.4	i	i	i	i	i	i	i
O=C(CN1CCSC1=O)Nc1ccc(N2CCOCC2)cc1	nt	nt	i	nt	nt	nt	nt	nt	nt
O=c1ccc(C(F)(F)F)cn1Cc1cc(=O)n2ccsc2n1	0	0.18	i	i	i	i	nt	nt	nt
COc1ccc(CSCC(=O)Nc2ccccc2SC)cc1	-5	-2.8	i	i	i	i	i	i	i
O=C(Nc1nnc(-c2ccc3c(c2)CCCC3)o1)c1ccccc1	-9	0.95	i	i	i	33*	i	i	i
c1ccc(OCc2noc(CN3CCC(C4CCCCC4)C3)n2)cc1 (centres undefined)	-7	0.78	i	i	i	i	i	i	i
Cc1cc(C)c2cc(C#N)c(SCC(=O)Nc3cc(C)on3)nc2c1	-9	2.5	i	i	i	i	nt	nt	nt
CCN(CC)c1ccc(-c2nn3c(-c4n[nH]c5c4CCC5)nnc3s2)cc1	-12	0.89	-9*	i	-14*	i	44%*	i	36%*
